# Source: PubChem BioAssay (several laboratories)
# DAGLB inhibitor – DAGLB lipase inhibitors, primary screen, biochemical, fluorescence, HTS | Diacylglycerol lipase-beta (Homo sapiens), Q8NCG7 | HEK293T DAGLB membrane lysate, EnzChek fluorogenic substrate | inhibition, % at 5.17 µM | 0.059% of 340,000 active | AID 504411, 2011; in the data active means inhibition above about 34%;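 further: 0% = enzyme with vehicle and 100% = wells lacking enzyme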
# SENP1 FRET inh – human SENP1 catalytic domain inhibitors, primary screen, biochemical, FRET, uHTS; recombinant SENP1 catalytic domain, CyPet-SUMO1-YPet FRET cleavage; inhibition, % at 10 µM; 0.21% of 360,000 active; AID 624204, 2012;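 active means inhibition at least 30% at 10 µM, raw YFP signal under a set limit, fluorescence ratio 0.5 to 1.5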;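 further: 0% = enzyme with DMSO and 100% = no enzyme wells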
#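 Test system: human SENP1 catalytic domain; medium: Tris pH 8 buffer plus EDTA, NaCl, BME, BSA, NP40, catalase; incubation: 50 min reaction at room temperature; technique: FRET, CFP and YFP emission; controls: no-enzyme low control and enzyme-plus-DMSO high control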
# MT1-MMP act inh – blockers of MT1-MMP proenzyme processing, primary screen, HT1080 RFP-PRO-GFP cells, GFP/RFP fluorescence. Matrix metalloproteinase-14 (Homo sapiens), P50281. GFP/RFP ratio fluorescence, overnight; percent of plate control window, DMSO zero. GFP/RFP ratio change, % at 20 µM. 0.061% of 360,000 active. AID 651647, 2012;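 active means GFP/RFP ratio change of at least 30% with cell ATP level not reduced by more than half and red fluorescence within 50% of control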
#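 Assay system: RFP-PRO-GFP reporter HT1080 cells; read-out basis: GFP/RFP fluorescence ratio; benchmarks: DMSO wells and RFP-L50D-GFP cells; doses: 20 µM single dose, 1% DMSO; schedule: overnight cell settling, then overnight compound exposure, 37 °C, 5% CO2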
# CendR NRP1 mod – modulators of CendR peptide binding to NRP-1, primary screen, biochemical, fluorescence polarization, uHTS; Neuropilin-1 (Homo sapiens), O14786; FAM-RPARPAR peptide binding to NRP-1; inhibition, % at 25 µM; 0.85% of 360,000 active; AID 602438, 2012;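 active means inhibition or corrected inhibition above about 18%, plus a signal ratio from 0.5 to 1.5, limit read from the data, passing the limit was not always enough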
# Myeloid diff 2 – induction of myeloid progenitor differentiation, primary screen, cell-based, flow cytometry, MLPCN library; 1% of 360,000 active; ER-HoxA9 myeloid progenitors, lysozyme-GFP differentiation; calls only at 10 µM;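 active means normalized GFP-positive differentiation at or above the plate's own cutoff, the solvent-only control mean plus 3 SD; inconclusive means no clear call, values can overlap the other calls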;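 further: cells exposed to compound for four days before flow analysis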
# MIN6 prolif – inducers of MIN6 beta-cell proliferation, primary screen, ATP luminescence, uHTS | MIN6 cells proliferation, ATPlite luminescence, 48 h; cells starved in 0.2% serum; 100% = growth in 10% serum | proliferation, % at 10 µM | 0.29% of 330,000 active | AID 2380, 2010;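 active means compounds whose signal lies at least 3.5 SD above the mean of all wells on their plate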;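 further: 0% = DMSO-treated cells in low-serum medium and 100% = 10% serum control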
# Numbers without * were called inactive; i = inactive; ? = inconclusive; . = no result shown; + = active, no number. Most compounds without a hit are left out; they make up all but 2.4% or so of the library.
SMILES,DAGLB inhibitor,SENP1 FRET inh,MT1-MMP act inh,CendR NRP1 mod,Myeloid diff 2,MIN6 prolif
COc1ccc(Cl)cc1NC(=O)CCc1nc(-c2ccccc2F)no1,0,1,1,46*,i,0
COC(=O)/C=C1\OCc2ccccc21,.,3,3,-16,i,.
COc1ccc(-c2cc(C)no2)cc1S(=O)(=O)NCc1cccc(C)c1,-3,1,6,36*,i,-1
CCOc1ccc(C(=O)NC(C(=O)NCCc2ccc(OC(F)F)cc2)C(C)C)cc1 (stereo unspecified),-11,-6,-9,23*,i,-2
Cc1ccc2c(CN3CCC(C)CC3)cc(=O)oc2c1C,-6,1,-2,0,i,2
NC(=O)C1CCCN(C(=O)CCCNC(=O)c2ccc(Cl)cc2)C1 (stereo unspecified),1,-1,3,28*,i,0
COc1ccccc1N(C)S(=O)(=O)c1ccc(C(=O)N(CC(N)=O)C(C)C)cc1,-3,3,9,25*,i,-1
Cc1ccc(N2C(=O)c3cccc4c([N+](=O)[O-])ccc(c34)C2=O)c2cccnc12,-1,-35,-147,-12,?,-6
COc1ccccc1C(=O)Nc1nc2cc3c(cc2s1)OCO3,-2,1,0,-7,i,-3
CC1CC(=O)Nc2ccc([N+](=O)[O-])cc2N1C (stereo unspecified),-1,3,3,-1,i,-3
O=C(CSc1ncnc2ccccc12)NCc1ccc2c(c1)OCO2,2,1,-8,10,i,7.7*
Cc1ccnc(NC(=O)Cn2cc([N+](=O)[O-])cn2)c1,-1,0,-1,-4,i,-2
O=C1Nc2ccc(Br)cc2C12NNc1ccccc1O2 (stereo unspecified),23,58,-108,-226,+,-6
N=c1c(S(=O)(=O)c2ccccc2)cc2c(=O)n3ccccc3nc2n1C1CCCC1,-1,-29,3,-21,+,-4
[O-][n+]1cccc2cccc(O)c21,1,0,1,3,i,.
Nc1nnc(/C=C/c2cccc([N+](=O)[O-])c2)s1,0,1,2,9,i,-5
C=C1CN(Cc2ccccc2)S(=O)(=O)c2ccccc21,-5,1,0,24*,i,-4
CC(C)CCn1nnnc1CN1CCN(C(c2ccccc2)c2ccccc2)CC1,-8,2,-5,6,+,-6
O=C(CCc1ccccc1)NC1(Cc2ccccc2)CCN(CCc2cccs2)C1=O (stereo unspecified),-7,2,-4,19*,i,-5
C=CCn1c(SCC(=O)NC2CCCC2)nc2ccccc21,3,4,-2,-6,i,.
CSc1cccc(NC(=O)c2ccco2)c1,-1,-1,7,21*,i,-1
CC1C(=O)N(Cc2cn(CCC3OCCCO3)nn2)CCS(=O)(=O)N1Cc1ccc(-c2ccc(Cl)cc2)cc1 (stereo unspecified),-2,0,2,3,i,.
COc1ccccc1C(=O)Nc1nc2cc3c(cc2s1)OCCO3,-6,3,6,0,+,-7
CC(C)NC(=O)C1(C)CSCC(=O)N1Cc1cccc(F)c1 (stereo unspecified),.,2,2,-7,.,.
CC(C)C[C@H]1CN=C(Nc2ccccc2)N1CCCC1CCCC1,2,2,-6,9,i,-8
SMILES,DAGLB inhibitor,SENP1 FRET inh,MT1-MMP act inh,CendR NRP1 mod,Myeloid diff 2,MIN6 prolif
N#Cc1cc(C(=O)c2cc(Cl)ccc2O)cn(CC2CCCO2)c1=O (stereo unspecified),0,-7,.,-3,i,-2
CN(CC(=O)Nc1ccccc1C(F)(F)F)C(=O)c1ccc(N2C(=O)CCC2=O)cc1,-4,-2,1,7,i,0
O=C(NCC(=O)N1CCC(Cc2ccccc2)CC1)c1ccccc1F,-5,1,5,32*,i,.
CCOc1ccc(C2NC(=O)NC(c3ccccc3)=C2C(C)=O)cc1OC (stereo unspecified),-1,2,-2,4,i,0
CC(C)COc1cccc(-c2cc(C(=O)N/N=C/c3ccncc3)c3ccccc3n2)c1,-2,0,4,-2,i,-7
Cc1ccc(-c2cc(C(=O)Nc3ccncc3)c3ccccc3n2)cc1,-1,0,1,0,i,-6
CCCCCCCCOC(=O)c1cc([N+](=O)[O-])c(Sc2ncnc3nc[nH]c23)c([N+](=O)[O-])c1,-16,8,14,-3,.,.
COCc1cccc(-c2csc(C(C)(O)c3ccccc3)n2)c1 (stereo unspecified),.,4,1,41*,i,.
Cc1cc2c(ncn2C(C)C)c(N)c1C,1,-3,-1,-2,i,0
S=c1[nH]nc(C2CCCCC2)n1/N=C/c1cccs1,0,0,-3,5,i,-1
CCN(CC)c1ccc(/C=C(/C#N)c2nc3ccc(C)cc3[nH]2)c(OC(C)C)c1,-205,-24,-424,126,+,-3
C/C(=N/N1CCN(c2ccccn2)CC1)c1cccc([N+](=O)[O-])c1,1,1,8,6,i,2
Cn1nnnc1Sc1ncnc2scc(-c3ccccc3Br)c12,3,1,-2,3,+,-6
Cc1cc2nc(-c3ccccc3)c(Cc3ccsc3)n2c(C)c1Br,.,7,-2,-16,i,.
COc1cc(OC)c2ccc(=O)oc2c1C(CCN1CCCCC1)c1ccc(N(C)C)cc1 (stereo unspecified),0,-1,0,18*,i,-4
CCOc1cc(CNn2nnnc2N)cc(Cl)c1OCC(=O)NC(C)(C)C,3,1,8,8,i,-1
COc1cc2ncnc(NCc3cccc(Cl)c3)c2cc1OC,1,1,6,-5,+,2
Cc1ccc(C(=O)Nn2cnnc2)cc1[N+](=O)[O-],0,1,4,26*,i,0
CCOC(=O)C1=C(C)N=c2s/c(=C/c3ccc(OCC(=O)O)cc3)c(=O)n2C1c1cc(OC)c(OC)c(OC)c1 (stereo unspecified),-2,-31,.,-40,i,-1
CCOC(=O)C1C(=O)C=C(/C=C/c2ccc(N(C)C)cc2)CC1c1ccccc1 (stereo unspecified),-32,-22,0,59,+,-3
